The results in this text go back to ChEMBL document CHEMBL1122794, “[(Arylcarbonyl)oxy]propanolamines. 1. Novel beta-blockers with ultrashort duration of action” (J Med Chem, 1984).

Data set [1] is described as follows: Time in which 1/2 of the initial amount disappeared in canine liver (44). The format is ADME, […], Canis lupus familiaris. Particulars: dog. A digest of the protocol:
(§1)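 1 mL of solution containing 50 µg of compound was added to 1 mL of dog or human whole blood, or to 1 mL of 33% (w/v) canine liver homogenate. They were assayed by HPLC on a phenyl column with 60% acetonitrile/40% 0.05 M sodium phosphate (pH 6.6) and UV detection. Half-life was read graphically from concentration versus time.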

The nature of data set [2]: Stability at pH 7.4 and 37 degree Celsius (after 18 h). It counts as physicochemical. Particulars: buffer. A digest of the protocol:
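Chemical stability was tested in pH 7.4 buffer at 37 °C. The percentage of parent compound remaining after 18 h of incubation was recorded.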

Data set [3] can be described thus: Time in which 1/2 of the initial amount disappeared in human blood. The format is ADME, organism-based. In outline:
as §1

A short description of data set [4]: T1/2 in canine blood. It counts as ADME, […], Canis lupus familiaris. Particulars: dog. In outline:
as §1

Data set [5] is described as follows: Selectivity determined by expression 10[pA2(atria) - pA2 (trachea)] in guinea pig. The format is functional, Cavia porcellus.
The nature of data set [6]: t1/2 in canine liver. The format is ADME, Canis lupus familiaris. Particulars: dog.
In data set [7] the target is T1, Adrenergic receptor beta (Homo sapiens, UniProt P08588+P07550+P13945). In words: In Vitro inhibition of the beta adrenergic receptor in guinea pig atria. It counts as tissue-based, Cavia porcellus. Particulars: target entry is the homologue from another species.
For data set [8], the species on record is Canis familiaris. In words: Time taken for 80% recovery at a dose of 20 microg (3-h infusion period). Particulars: Canis lupus familiaris. The format is functional, organism-based.
The species entered for data set [9] is Canis familiaris. In words: Percent inhibition of isoproterenol induced tachycardia at a dose of 20 microg (3-h infusion period). It counts as functional, Canis lupus familiaris.
Data set [10] deals with T1, Adrenergic receptor beta. Description: In vitro blocking of beta adrenergic receptor in guinea pig trachea. Particulars: target entry is the homologue from another species. It counts as tissue-based, Cavia porcellus.
The species named for data set [11] is Canis familiaris. Description: Time taken for 80% recovery at a dose of 226 microg (3-h infusion period). The format is functional, organism-based. Particulars: Canis lupus familiaris.
The species named for data set [12] is Canis familiaris. In words: Time taken for 80% recovery at a dose of 3.3 microg (3-h infusion period). Particulars: Canis lupus familiaris. The format is functional, organism-based.
Data set [13] is filed under the species Canis familiaris. In words: Percent inhibition of isoproterenol induced tachycardia at a dose of 3.3 microg (3-h infusion period). The format is functional, Canis lupus familiaris.
In data set [14] the target is Beta-2 adrenergic receptor (Cavia porcellus) (UniProt Q8K4Z4). Description: In Vitro evaluation for […] selectivity in guinea pig. In outline: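 Selectivity index calculated as 10^[pA2(atria) − pA2(trachea)] from pA2 values measured in isolated guinea pig atria and trachea. A minus sign denotes β2 selectivity.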
Sequence of Beta-2 adrenergic receptor (Cavia porcellus) (Q8K4Z4 whole entry, looked up): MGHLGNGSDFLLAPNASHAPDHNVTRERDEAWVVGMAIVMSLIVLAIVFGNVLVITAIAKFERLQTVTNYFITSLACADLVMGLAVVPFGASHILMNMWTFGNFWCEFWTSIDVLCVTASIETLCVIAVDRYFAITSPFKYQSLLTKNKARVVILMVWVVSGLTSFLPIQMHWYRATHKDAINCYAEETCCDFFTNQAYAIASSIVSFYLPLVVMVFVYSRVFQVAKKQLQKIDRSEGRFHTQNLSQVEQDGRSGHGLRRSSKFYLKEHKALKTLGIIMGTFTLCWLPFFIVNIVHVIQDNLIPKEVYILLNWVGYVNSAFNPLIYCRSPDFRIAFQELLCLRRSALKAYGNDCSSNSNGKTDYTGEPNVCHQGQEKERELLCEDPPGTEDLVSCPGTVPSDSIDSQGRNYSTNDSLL
The nature of data set [15]: Time in which 1/2 of the initial amount disappeared in canine blood. The format is ADME, […], Canis lupus familiaris. Particulars: dog. In outline: as §1
A short description of data set [16]: Time in which 1/2 of the initial amount disappeared in canine liver. The format is ADME, […], Canis lupus familiaris. Particulars: dog. A digest of the protocol: as §1
For data set [17], the species on record is Canis familiaris. In words: Time taken for 80% recovery at a dose of 10 microg (3-h infusion period). The format is functional, organism-based. Particulars: Canis lupus familiaris.
Data set [18] is filed under the species Canis familiaris. In words: Percent inhibition of isoproterenol induced tachycardia at a dose of 10 microg (3-h infusion period). It counts as functional, Canis lupus familiaris.
Data set [19] is filed under the species Canis familiaris. In words: Time taken for 80% recovery at a dose of 27 microg (3-h infusion period). The format is functional, organism-based. Particulars: Canis lupus familiaris.
The species entered for data set [20] is Canis familiaris. Description: Percent inhibition of isoproterenol induced tachycardia at a dose of 27 microg (3-h infusion period). The format is functional, Canis lupus familiaris.
The species entered for data set [21] is Canis familiaris. Description: Percent inhibition of isoproterenol induced tachycardia at a dose of 8 microg (3-h infusion period). It counts as functional, Canis lupus familiaris.
Data set [22] is filed under the species Canis familiaris. Description: Time taken for 80% recovery at a dose of 8 microg (3-h infusion period). It counts as functional, organism-based. Particulars: Canis lupus familiaris. In outline:
(§2)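 After the infusion ended, the time to 80% recovery of the blockade was recorded as duration of action. The listed dose is the average amount infused per minute over the 3-h period, in µg/(kg min).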

The species named for data set [23] is Canis familiaris. In words: Time taken for 80% recovery at a dose of 123 microg (3-h infusion period). Particulars: Canis lupus familiaris. It counts as functional, organism-based.
Data set [24] has as its target T1, Adrenergic receptor beta. In words: In vitro beta adrenergic receptor blocking in guinea pig trachea. The format is tissue-based, Cavia porcellus. Particulars: target entry is the homologue from another species.
Data set [25] is filed under the species Canis familiaris. In words: Percent inhibition of isoproterenol induced tachycardia at a dose of 1.1 microg (3-h infusion period). It counts as functional, Canis lupus familiaris.
The species entered for data set [26] is Canis familiaris. Description: Time taken for 80% recovery at a dose of 1.1 microg (3-h infusion period). It counts as functional, organism-based. Particulars: Canis lupus familiaris.
The species named for data set [27] is Canis familiaris. In words: Time taken for 80% recovery at a dose of 18 microg (3-h infusion period). Particulars: Canis lupus familiaris. It counts as functional, organism-based.
For data set [28], the species on record is Canis familiaris. In words: Percent inhibition of isoproterenol induced tachycardia at a dose of 70 microg (3-h infusion period). The format is functional, Canis lupus familiaris.
The species named for data set [29] is Canis familiaris. In words: Time taken for 80% recovery at a dose of 70 microg (3-h infusion period). The format is functional, organism-based. Particulars: Canis lupus familiaris. A digest of the protocol: as §2
Data set [30] is filed under the species Canis familiaris. Description: Percent inhibition of isoproterenol induced tachycardia at a dose of 23 microg (3-h infusion period). The format is functional, Canis lupus familiaris.
For data set [31], the species on record is Canis familiaris. Description: Time taken for 80% recovery at a dose of 23 microg (3-h infusion period). It counts as functional, organism-based. Particulars: Canis lupus familiaris.

On to `CC(C)NCC(O)COC(=O)c1ccccc1Cl` (stereo not drawn), for which the results for the half-life in [1], in [3] and in [4] were 12 min, 1.7 min and 28 min, respectively. In addition, the fraction remaining (usually what is left of the initial amount, in per cent) at 18 h in data set [2] came out at 92%.

`CC(C)(C)NCC(O)COC(=O)c1ccccc1F` (stereo not drawn) came in with a share remaining at 18 h in data set [2] of 98%. The half-life (in general, the time in which the quantity being followed falls by half) in data set [3] is 1.6 min; in [6], 10 min; in data set [4], 30 min. The Selectivity in [5] was -16. Also, the pA2 (as a rule, the negative logarithm of the molar antagonist concentration that doubles the agonist concentration needed for the same response) came to 6.8 at Adrenergic receptor beta [7] and 8 at Adrenergic receptor beta [10]. The Recovery time in the data set listed under Canis familiaris [8] was 17 min. In addition, the Inhibition (in general, the relative decrease from the control value, in per cent) in the data set filed under Canis familiaris [9] is recorded as 60%.

As to `COc1ccc(CCNCC(O)COC(=O)c2ccccc2C)cc1OC` (stereo not drawn), in data set [2], the share remaining at 18 h is 94%. Moreover, the Selectivity in data set [5] worked out at 2. Moreover, the pA2 at Adrenergic receptor beta [7] was found to be 7; on Adrenergic receptor beta [10] it was 6.8. In the data set filed under Canis familiaris [11], the Recovery time is over 60 min.

In the data set filed under Canis familiaris [12], `CC(C)C(=O)NCC(C)(C)NCC(O)COC(=O)c1ccccc1F` (stereo not drawn) registered a Recovery time of 22 min. In addition, the half-life was determined as 3.5 min in data set [6] and 20 min in data set [4]. Besides, the Inhibition in the data set listed under Canis familiaris [13] is given as 62%.

In the case of `CC(C)(C)NCC(O)COC(=O)c1ccc(C=O)cc1` (stereo not drawn), the Selectivity in data set [14] is 1. The values for the half-life in data set [15] and in [16] were 14 min and 1 min, respectively. Besides, the pA2 amounted to 6.2 at Adrenergic receptor beta [7] and 6.3 on Adrenergic receptor beta [10].

In the data set filed under Canis familiaris [17], `CC(C)(CNC(=O)Cc1ccccc1)NCC(O)COC(=O)c1ccccc1F` (stereo not drawn) came in with a Recovery time of 19 min. Also, in [5], the Selectivity is listed as -5. For the same compound, the half-life in data set [6] was 25 min; in [4], 6 min. The compound also had an Inhibition in the data set listed under Canis familiaris [18] of 68%. The pA2 at Adrenergic receptor beta [7] came to 7.4; at Adrenergic receptor beta [10], 8.1.

In data set [5], `CC(C)(C)NCC(O)COC(=O)c1ccccc1O` (stereo not drawn) had a Selectivity of -9. The values for the half-life in data set [6] and in data set [4] were 31 min and 41 min, respectively. Also, the Recovery time in the data set filed under Canis familiaris [19] was over 60 min. Also, the values for the pA2 at Adrenergic receptor beta [7] and at Adrenergic receptor beta [10] were 7.1 and 8, respectively. For the same compound, the Inhibition in the data set filed under Canis familiaris [20] is reported as 73%.

Turning to `CC(C)(CNC(=O)C1CCCCC1)NCC(O)COC(=O)c1ccccc1F` (stereo not drawn), in data set [5], the Selectivity came to 3. This compound also registered an Inhibition in the data set listed under Canis familiaris [21] of 61%. Moreover, the figures for the pA2 at Adrenergic receptor beta [7] and at Adrenergic receptor beta [10] were 7.7 and 7.2, respectively. In the data set listed under Canis familiaris [22], the Recovery time turned out to be 12 min.

Take `CC(C)NCC(O)COC(=O)c1ccc2c(c1)OCO2` (stereo not drawn): the half-life in data set [6] turned out to be 29 min. The same compound yielded a Recovery time in the data set filed under Canis familiaris [23] of 50 min. This compound also yielded a pA2 at Adrenergic receptor beta [7] of 6.9.

`CC(C)(CNC(=O)N1CCOCC1)NCC(O)COC(=O)c1ccccc1F` (stereo not drawn) displayed a Selectivity in data set [5] of 2. The pA2 is 8.2 at Adrenergic receptor beta [24] and 8.5 at Adrenergic receptor beta [7]. In the data set listed under Canis familiaris [25], this compound returned an Inhibition of 81%. This compound also returned a Recovery time in the data set listed under Canis familiaris [26] of over 60 min.

Compound `CC(C)(C)NCC(O)COC(=O)c1ccccc1Cl` (stereo not drawn) showed an amount remaining at 18 h in data set [2] of 98%. Besides, the half-life in data set [3] worked out at 6 min; in data set [6], 72 min; in data set [4], 31 min. Further, the Recovery time in the data set listed under Canis familiaris [27] is over 35 min.

The compound `CC(C)(C)NCC(O)COC(=O)c1ccccc1` (stereo not drawn) yielded an Inhibition in the data set listed under Canis familiaris [28] of 65%. Moreover, in the data set listed under Canis familiaris [29], the Recovery time is over 60 min. Besides, the fraction remaining at 18 h in data set [2] is 99%. Moreover, the half-life in data set [3] is 5.3 min; in data set [6], 20 min; in data set [4] it was 7.3 min. Also, the Selectivity in data set [5] is on record as -8. The pA2 at Adrenergic receptor beta [7] turned out to be 6.8; on Adrenergic receptor beta [10], 7.7.

On to `CC(C)(C)NCC(O)COC(=O)c1ccc([N+](=O)[O-])cc1Cl` (stereo not drawn), for which the Inhibition in the data set listed under Canis familiaris [30] was determined as 85%. Further, the Selectivity in data set [5] was 1. Besides, the pA2 came to 6.6 on Adrenergic receptor beta [7] and 6.5 on Adrenergic receptor beta [10]. Moreover, the Recovery time in the data set listed under Canis familiaris [31] is over 60 min.
